Converted amounts (≈) assume the structure as drawn. The source made the active and inactive calls. No cut-off for these calls is given here.
Assays:
Type in all cases: functional
[1] = tested on: Raoultella planticola; test: Antibacterial activity against Klebsiella planticola MTCC 530 assessed as inhibition of bacterial growth incubated for 24 hrs by agar well diffusion method; details: MTCC 530, 24 h
Procedure, shortened: (§1)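 Strains from MTCC; inoculum at 0.5 McFarland spread on Mueller-Hinton agar; 6 mm wells loaded with compound over 125–0.97 µg/mL; ciprofloxacin positive control (same range), DMSO negative control. Plates held 24 h at 37 °C; MIC taken as lowest concentration giving a clear inhibition zone. Triplicate runs, mean MIC reported.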

[2] = tested on: Bacillus subtilis; test: Antibacterial activity against Bacillus subtilis MTCC 121 assessed as inhibition of bacterial growth incubated for 24 hrs by agar well diffusion method; details: MTCC 121, 24 h; procedure, shortened: as §1
[3] = tested on: Candida albicans; test: Antifungal activity against Candida albicans MTCC 3017 assessed as inhibition of fungal growth incubated for 24 hrs by agar well diffusion method
Procedure, shortened: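 Candida strains from MTCC, pre-cultured and spread on Mueller Hinton agar. Wells received compound dissolved in 10% DMSO, 125–0.97 µg/mL; miconazole standard over the same range, DMSO negative control. After 24 h at 37 °C, MIC was read as the lowest concentration giving an inhibition zone. Duplicate experiments, means given.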

[4] = tested on: Pseudomonas aeruginosa; test: Antibacterial activity against Pseudomonas aeruginosa MTCC 2453 assessed as inhibition of bacterial growth incubated for 24 hrs by agar well diffusion method; details: MTCC 2453, 24 h; procedure, shortened: as §1
[5] = tested on: Staphylococcus aureus; test: Antibacterial activity against Staphylococcus aureus MLS-16 MTCC 2940 assessed as inhibition of bacterial growth incubated for 24 hrs by agar well diffusion method; details: MLS-16 MTCC 2940, 24 h; procedure, shortened: as §1
[6] = tested on: Micrococcus luteus; test: Antibacterial activity against Micrococcus luteus MTCC 2470 assessed as inhibition of bacterial growth incubated for 24 hrs by agar well diffusion method; details: MTCC 2470, 24 h; procedure, shortened: as §1
[7] = tested on: Escherichia coli; test: Antibacterial activity against Escherichia coli MTCC 739 assessed as inhibition of bacterial growth incubated for 24 hrs by agar well diffusion method; details: MTCC 739, 24 h; procedure, shortened: as §1
[8] = tested on: Staphylococcus aureus; test: Antibacterial activity against Staphylococcus aureus MTCC 96 assessed as inhibition of bacterial growth incubated for 24 hrs by agar well diffusion method; details: MTCC 96, 24 h; procedure, shortened: as §1
[9] = tested on: Pseudomonas aeruginosa; test: Bactericidal activity against Pseudomonas aeruginosa MTCC 2453 assessed as bacterial killing incubated for 24 hrs; details: MTCC 2453, 24 h
Procedure, shortened: (§2)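 Broth tube assay: compound at 0–125 µg/mL in Mueller Hinton broth, overnight culture added to 0.5 McFarland (1.5 × 10^8 cfu/mL), held 24 h at 37 °C. 10 µL from each tube plated on Mueller Hinton agar. MBC is the lowest concentration that kills the strain. Duplicates, means reported.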

[10] = tested on: Raoultella planticola; test: Bactericidal activity against Klebsiella planticola MTCC 530 assessed as bacterial killing incubated for 24 hrs; details: MTCC 530, 24 h; procedure, shortened: as §2
[11] = tested on: Staphylococcus aureus; test: Bactericidal activity against Staphylococcus aureus MTCC 96 assessed as bacterial killing incubated for 24 hrs; details: MTCC 96, 24 h; procedure, shortened: as §2
[12] = tested on: Escherichia coli; test: Bactericidal activity against Escherichia coli MTCC 739 assessed as bacterial killing incubated for 24 hrs; details: MTCC 739, 24 h; procedure, shortened: as §2
[13] = tested on: Bacillus subtilis; test: Bactericidal activity against Bacillus subtilis MTCC 121 assessed as bacterial killing incubated for 24 hrs; details: MTCC 121, 24 h; procedure, shortened: as §2
[14] = tested on: Staphylococcus aureus; test: Bactericidal activity against Staphylococcus aureus MLS-16 MTCC 2940 assessed as bacterial killing incubated for 24 hrs; details: MLS-16 MTCC 2940, 24 h; procedure, shortened: as §2
[15] = tested on: Micrococcus luteus; test: Bactericidal activity against Micrococcus luteus MTCC 2470 assessed as bacterial killing incubated for 24 hrs; details: MTCC 2470, 24 h; procedure, shortened: as §2

SMILES	MIC [1]	MIC [2]	MIC ([3]; MTCC 3017, 24 h)	MIC [4]	MIC [5]	MIC [6]	MIC [7]	MIC [8]	MBC [9]	MIC [3]	MBC [10]	MBC [11]	MBC [12]	MBC [13]	MBC [14]	MBC [15]
COc1cc(/C=N/NC(=O)c2n[nH]c3c2Cc2cc(F)ccc2-3)ccc1O	> 125 µg/mL	> 125 µg/mL	31.2 µg/mL (≈ 85.2 µM)	> 125 µg/mL	3.9 µg/mL (≈ 10.6 µM)	> 125 µg/mL	> 125 µg/mL	> 125 µg/mL	–	–	–	–	–	–	–	–
COc1ccc2c(c1)Cc1c(C(=O)N/N=C/c3ccc(OC)c(OC)c3)n[nH]c1-2	> 125 µg/mL	7.8 µg/mL (≈ 19.9 µM)	> 125 µg/mL	> 125 µg/mL	7.8 µg/mL (≈ 19.9 µM)	3.9 µg/mL (≈ 9.94 µM)	> 125 µg/mL	3.9 µg/mL (≈ 9.94 µM)	–	–	–	–	–	–	–	–
COc1ccc2c(c1)Cc1c(C(=O)N/N=C/c3ccc(O)cc3)n[nH]c1-2	> 125 µg/mL	7.8 µg/mL (≈ 22.4 µM)	> 125 µg/mL	> 125 µg/mL	7.8 µg/mL (≈ 22.4 µM)	3.9 µg/mL (≈ 11.2 µM)	> 125 µg/mL	7.8 µg/mL (≈ 22.4 µM)	–	–	–	–	–	–	–	–
COc1ccc2c(c1)Cc1c(C(=O)N/N=C/c3ccc(Cl)cc3)n[nH]c1-2	> 125 µg/mL	7.8 µg/mL (≈ 21.3 µM)	> 125 µg/mL	> 125 µg/mL	7.8 µg/mL (≈ 21.3 µM)	3.9 µg/mL (≈ 10.6 µM)	3.9 µg/mL (≈ 10.6 µM)	3.9 µg/mL (≈ 10.6 µM)	–	–	–	–	–	–	–	–
COc1cc(/C=N/NC(=O)c2n[nH]c3c2Cc2ccccc2-3)cc(OC)c1OC	> 125 µg/mL	7.8 µg/mL (≈ 19.9 µM)	> 125 µg/mL	> 125 µg/mL	15.6 µg/mL (≈ 39.8 µM)	> 125 µg/mL	> 125 µg/mL	15.6 µg/mL (≈ 39.8 µM)	–	–	–	–	–	–	–	–
COc1ccc2c(c1)Cc1c(C(=O)N/N=C/c3cc(OC)c(OC)c(OC)c3)n[nH]c1-2	> 125 µg/mL	3.9 µg/mL (≈ 9.23 µM)	> 125 µg/mL	> 125 µg/mL	7.8 µg/mL (≈ 18.5 µM)	3.9 µg/mL (≈ 9.23 µM)	> 125 µg/mL	15.6 µg/mL (≈ 36.9 µM)	–	–	–	–	–	–	–	–
COc1ccc(/C=N/NC(=O)c2n[nH]c3c2Cc2cc(F)ccc2-3)cc1OC	> 125 µg/mL	> 125 µg/mL	> 125 µg/mL	> 125 µg/mL	3.9 µg/mL (≈ 10.3 µM)	> 125 µg/mL	> 125 µg/mL	> 125 µg/mL	–	–	–	–	–	–	–	–
O=C(N/N=C/c1ccc(Br)cc1)c1n[nH]c2c1Cc1ccccc1-2	> 125 µg/mL	15.6 µg/mL (≈ 40.9 µM)	> 125 µg/mL	> 125 µg/mL	15.6 µg/mL (≈ 40.9 µM)	> 125 µg/mL	> 125 µg/mL	15.6 µg/mL (≈ 40.9 µM)	–	–	–	–	–	–	–	–
O=C(N/N=C/c1c(F)cc(F)cc1F)c1n[nH]c2c1Cc1cc(F)ccc1-2	> 125 µg/mL	7.8 µg/mL (≈ 20.8 µM)	31.2 µg/mL (≈ 83.4 µM)	> 125 µg/mL	3.9 µg/mL (≈ 10.4 µM)	> 125 µg/mL	> 125 µg/mL	7.8 µg/mL (≈ 20.8 µM)	–	–	–	–	–	–	–	–
COc1cc(/C=N/NC(=O)c2n[nH]c3c2Cc2cc(F)ccc2-3)cc(OC)c1OC	7.8 µg/mL (≈ 19 µM)	3.9 µg/mL (≈ 9.5 µM)	> 125 µg/mL	7.8 µg/mL (≈ 19 µM)	7.8 µg/mL (≈ 19 µM)	7.8 µg/mL (≈ 19 µM)	3.9 µg/mL (≈ 9.5 µM)	3.9 µg/mL (≈ 9.5 µM)	–	–	–	–	–	–	–	–
O=C(N/N=C/c1ccc(Br)cc1)c1n[nH]c2c1Cc1cc(F)ccc1-2	> 125 µg/mL	7.8 µg/mL (≈ 19.5 µM)	> 125 µg/mL	> 125 µg/mL	15.6 µg/mL (≈ 39.1 µM)	> 125 µg/mL	> 125 µg/mL	7.8 µg/mL (≈ 19.5 µM)	–	–	–	–	–	–	–	–
O=C(N/N=C/c1c(F)cc(F)cc1F)c1n[nH]c2c1Cc1ccccc1-2	> 125 µg/mL	15.6 µg/mL (≈ 43.8 µM)	> 125 µg/mL	> 125 µg/mL	> 125 µg/mL	> 125 µg/mL	> 125 µg/mL	> 125 µg/mL	–	–	–	–	–	–	–	–
O=C(O)c1cn(C2CC2)c2cc(N3CCNCC3)c(F)cc2c1=O [CIPROFLOXACIN]	0.9 µg/mL (≈ 2.72 µM)	0.9 µg/mL (≈ 2.72 µM)	–	0.9 µg/mL (≈ 2.72 µM)	0.9 µg/mL (≈ 2.72 µM)	0.9 µg/mL (≈ 2.72 µM)	0.9 µg/mL (≈ 2.72 µM)	0.9 µg/mL (≈ 2.72 µM)	1.9 µg/mL (≈ 5.73 µM)	inactive	1.9 µg/mL (≈ 5.73 µM)	1.9 µg/mL (≈ 5.73 µM)	1.9 µg/mL (≈ 5.73 µM)	1.9 µg/mL (≈ 5.73 µM)	1.9 µg/mL (≈ 5.73 µM)	1.9 µg/mL (≈ 5.73 µM)
COc1ccc(/C=N/NC(=O)c2n[nH]c3c2Cc2ccccc2-3)cc1OC	> 125 µg/mL	> 125 µg/mL	> 125 µg/mL	> 125 µg/mL	> 125 µg/mL	> 125 µg/mL	> 125 µg/mL	> 125 µg/mL	–	–	–	–	–	–	–	–
COc1ccc2c(c1)Cc1c(C(=O)N/N=C/c3ccc(Br)cc3)n[nH]c1-2	> 125 µg/mL	> 125 µg/mL	> 125 µg/mL	> 125 µg/mL	> 125 µg/mL	> 125 µg/mL	> 125 µg/mL	> 125 µg/mL	–	–	–	–	–	–	–	–
O=C(N/N=C/c1ccc(Cl)cc1)c1n[nH]c2c1Cc1cc(F)ccc1-2	> 125 µg/mL	7.8 µg/mL (≈ 22 µM)	> 125 µg/mL	> 125 µg/mL	15.6 µg/mL (≈ 44 µM)	> 125 µg/mL	> 125 µg/mL	15.6 µg/mL (≈ 44 µM)	–	–	–	–	–	–	–	–
O=C(N/N=C/c1ccc(Cl)cc1)c1n[nH]c2c1Cc1ccccc1-2	> 125 µg/mL	7.8 µg/mL (≈ 23.2 µM)	> 125 µg/mL	> 125 µg/mL	3.9 µg/mL (≈ 11.6 µM)	> 125 µg/mL	7.8 µg/mL (≈ 23.2 µM)	3.9 µg/mL (≈ 11.6 µM)	–	–	–	–	–	–	–	–

Source: ChEMBL document CHEMBL4373647, “Design, synthesis, and antimicrobial evaluation of 1,4-dihydroindeno[1,2-c]pyrazole tethered carbohydrazide hybrids: exploring their in silico ADMET, ergosterol inhibition and ROS inducing potential” (Medchemcomm, 2019)
